# Calls of active or inactive are those of the source. No cut-off for these calls is given here.
# Biological target: T1, Proteasome Macropain subunit MB1 (Homo sapiens) (UniProt P28074)
# T1 sequence (whole entry): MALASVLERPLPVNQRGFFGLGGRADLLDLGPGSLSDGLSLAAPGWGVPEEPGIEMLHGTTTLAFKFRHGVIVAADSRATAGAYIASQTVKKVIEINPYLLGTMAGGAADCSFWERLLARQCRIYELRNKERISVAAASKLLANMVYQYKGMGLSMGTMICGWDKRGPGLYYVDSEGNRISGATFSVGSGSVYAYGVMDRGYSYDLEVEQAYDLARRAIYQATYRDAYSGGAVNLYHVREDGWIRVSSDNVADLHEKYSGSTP
# Test: Inhibition of chymotrypsin like activity of 20S proteasome (unknown origin) using suc-leu-leu-val-tyr-AMC as substrate at 10 uM after 40 mins in presence of nickel by fluorescence assay
# In short: (§1)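 To test metal selectivity, the chloride of nickel, calcium, iron or zinc replaced copper and was premixed with compound for 40 min with shaking in 50 mM Tris pH 7.6. 20S proteasome and suc-LLVY-AMC were then added and incubated 2 h at 37 °C. Cleavage was read by fluorescence at 340 nm excitation and 460 nm emission.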
row,inhibition,Structure (SMILES)
1,Active,CCN(CC)C(=S)SSC(=S)N(CC)CC
2,Active,O=C1c2c(O)cc(O)cc2OCC1c1ccc(O)cc1 (stereo unspecified)
3,Active,O=C(O)c1ccc(O)c(O)c1
4,Active,O=C1COc2c1ccc(O)c2O
5,Active,NC(=O)SCC(=O)Nc1ccccc1C(=O)O
6,Active,OCc1cc(O)c(CO)nn1
7,Active,O=c1oc2c(cc1O)oc(=O)c1cc(O)c(O)c(O)c12

# Biological target: T1, Proteasome Macropain subunit MB1 (Homo sapiens)
# Test: Inhibition of chymotrypsin like activity of 20S proteasome (unknown origin) using suc-leu-leu-val-tyr-AMC as substrate at 10 uM after 40 mins in presence of iron by fluorescence assay
# In short: as §1
row,inhibition,Structure (SMILES)
1,Active,CCN(CC)C(=S)SSC(=S)N(CC)CC
2,Active,O=C1c2c(O)cc(O)cc2OCC1c1ccc(O)cc1 (stereo unspecified)
3,Active,O=C(O)c1ccc(O)c(O)c1
4,Active,O=C1COc2c1ccc(O)c2O
5,Active,NC(=O)SCC(=O)Nc1ccccc1C(=O)O
6,Active,OCc1cc(O)c(CO)nn1
7,Active,O=c1oc2c(cc1O)oc(=O)c1cc(O)c(O)c(O)c12

# Biological target: T2, Proteasome Macropain subunit MB1 (Homo sapiens, UniProt P28074)
# T2 sequence (P28074 whole entry): T1 sequence (whole entry)
# Test: Inhibition of chymotrypsin like activity of 20S proteasome (unknown origin) using suc-leu-leu-val-tyr-AMC as substrate after 40 mins in presence of 100 nM copper by fluorescence assay
# In short: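 Dose-response format in which compound concentration was varied with copper chloride fixed at 100 nM. Compound and copper were pre-equilibrated 40 min with gentle shaking in 50 mM Tris pH 7.6, final DMSO below 2%. 20S proteasome and suc-LLVY-AMC were added and run 2 h at 37 °C. AMC fluorescence was read at 340/460 nm, and IC50 was taken from the curve.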
row,IC50,Structure (SMILES)
1,3 µM,O=C1COc2c1ccc(O)c2O

# Biological target: T1, Proteasome Macropain subunit MB1 (Homo sapiens)
# Test: Inhibition of chymotrypsin like activity of 20S proteasome (unknown origin) using suc-leu-leu-val-tyr-AMC as substrate at 10 uM after 40 mins in presence of copper by fluorescence assay
row,inhibition,Structure (SMILES)
1,Active,CCN(CC)C(=S)SSC(=S)N(CC)CC
2,Active,O=C1c2c(O)cc(O)cc2OCC1c1ccc(O)cc1 (stereo unspecified)
3,Active,O=C(O)c1ccc(O)c(O)c1
4,Active,O=C1COc2c1ccc(O)c2O
5,Active,NC(=O)SCC(=O)Nc1ccccc1C(=O)O
6,Active,OCc1cc(O)c(CO)nn1
7,Active,O=c1oc2c(cc1O)oc(=O)c1cc(O)c(O)c(O)c12

# Biological target: T1, Proteasome Macropain subunit MB1 (Homo sapiens)
# Test: Inhibition of chymotrypsin like activity of 20S proteasome (unknown origin) using suc-leu-leu-val-tyr-AMC as substrate at 10 uM after 40 mins in presence of calcium by fluorescence assay
# In short: as §1
row,inhibition,Structure (SMILES)
1,Active,CCN(CC)C(=S)SSC(=S)N(CC)CC
2,Active,O=C1c2c(O)cc(O)cc2OCC1c1ccc(O)cc1 (stereo unspecified)
3,Active,O=C(O)c1ccc(O)c(O)c1
4,Active,O=C1COc2c1ccc(O)c2O
5,Active,NC(=O)SCC(=O)Nc1ccccc1C(=O)O
6,Active,OCc1cc(O)c(CO)nn1
7,Active,O=c1oc2c(cc1O)oc(=O)c1cc(O)c(O)c(O)c12

# Biological target: T1, Proteasome Macropain subunit MB1 (Homo sapiens)
# Test: Inhibition of chymotrypsin like activity of 20S proteasome (unknown origin) using suc-leu-leu-val-tyr-AMC as substrate at 10 uM after 40 mins in presence of 1 uM copper by fluorescence assay
# In short: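 Compound in DMSO, final DMSO below 2%, at 10 µM. Premixed with 1 µM copper chloride in 50 mM Tris pH 7.6 for 40 min with gentle shaking to allow chelation. 20S proteasome and suc-Leu-Leu-Val-Tyr-AMC were then added and incubated 2 h at 37 °C. Substrate cleavage rate was read as fluorescence at 340 nm excitation and 460 nm emission.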
row,inhibition,Structure (SMILES)
1,92%,CCN(CC)C(=S)SSC(=S)N(CC)CC
2,> 80%,O=C1c2c(O)cc(O)cc2OCC1c1ccc(O)cc1 (stereo unspecified)
3,> 80%,O=C(O)c1ccc(O)c(O)c1
4,> 80%,O=C1COc2c1ccc(O)c2O
5,> 80%,NC(=O)SCC(=O)Nc1ccccc1C(=O)O
6,> 80%,OCc1cc(O)c(CO)nn1
7,> 80%,O=c1oc2c(cc1O)oc(=O)c1cc(O)c(O)c(O)c12
